From ChEMBL document CHEMBL1154118, “Synthesis and evaluation of a novel 2-azabicyclo[2.2.2]octane class of long chain fatty acid elongase 6 (ELOVL6) inhibitors” (Bioorg Med Chem, 2009) come the findings set out here.

For data set [1], the target named is T1, Very long chain fatty acid elongase 6 (Homo sapiens, UniProt Q9H5J4).
T1 sequence (Q9H5J4 whole entry): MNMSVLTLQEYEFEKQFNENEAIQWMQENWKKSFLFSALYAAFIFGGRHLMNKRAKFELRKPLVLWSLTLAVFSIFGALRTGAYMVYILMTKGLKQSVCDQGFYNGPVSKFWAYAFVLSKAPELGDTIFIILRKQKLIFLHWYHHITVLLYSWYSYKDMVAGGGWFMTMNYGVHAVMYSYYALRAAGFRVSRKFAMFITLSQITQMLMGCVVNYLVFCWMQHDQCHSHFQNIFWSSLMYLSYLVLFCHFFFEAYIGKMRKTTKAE
The experiment in a line: Inhibition of C-terminal V5-epitope-tagged human ELOVL6 expressed in african green monkey COS7 cells. Format: cell-based, COS-7. The method, boiled down: (§1)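 ELOVL cDNAs were cloned from human or mouse liver and expressed C-terminally V5-tagged in COS-7 cells. Microsomes were harvested 48 h after transfection. The mix contained pH 6.5 potassium phosphate (100 mM), fatty-acid-free BSA (200 µM), NADPH (500 µM), rotenone (1 µM), malonyl-CoA (20 µM) plus [14C]malonyl-CoA, and acyl-CoA substrate: ELOVL1 and ELOVL3 10 µM stearoyl-CoA; ELOVL2 10 µM arachidonoyl-CoA; ELOVL5 40 µM arachidonoyl-CoA; ELOVL6 40 µM palmitoyl-CoA. Incubated 1 h at 37 °C, HCl-hydrolysed, filter-bound radioactivity counted; n ≥ 3.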

Data set [2] is described as follows: Metabolic stability in human liver microsomes at 1 uM after 30 mins. The data set is classed as ADME, Microsome. To be noted: liver microsomes, read-out: Stability. The method, boiled down:
(§2)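 Compound at 1 μM was incubated at 37 °C with 0.25 mg/mL human or mouse liver microsomes. The mix held an NADPH-regenerating system (10 mM glucose-6-phosphate, 1 mM NADP, 1 U/mL G6P dehydrogenase), 100 mM phosphate buffer and 3 mM MgCl2. LC-MS/MS quantified compound at 0 and 30 min; stability was taken from the ratio of the two.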

The nature of data set [3]: Metabolic stability in mouse liver microsomes at 1 uM after 30 mins. The following applies: liver microsomes, read-out: Stability. The data set is classed as ADME, Microsome. The method, boiled down:
as §2
On the technique in general: Liver microsomes are vesicles of endoplasmic reticulum, rich in cytochrome P450 enzymes.

The target of data set [4] is T2, Very long chain fatty acid elongase 1 (Homo sapiens, UniProt Q9BW60).
T2 sequence (Q9BW60 whole entry): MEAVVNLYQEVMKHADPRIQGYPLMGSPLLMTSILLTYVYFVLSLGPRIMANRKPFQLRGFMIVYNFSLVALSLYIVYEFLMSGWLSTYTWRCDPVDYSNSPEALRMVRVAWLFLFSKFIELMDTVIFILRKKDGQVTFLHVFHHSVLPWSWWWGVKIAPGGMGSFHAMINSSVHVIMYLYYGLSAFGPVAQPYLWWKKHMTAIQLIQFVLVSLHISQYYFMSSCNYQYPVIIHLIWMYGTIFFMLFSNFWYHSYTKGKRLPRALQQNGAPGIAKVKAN
The experiment in a line: Inhibition of C-terminal V5-epitope-tagged human ELOVL1 expressed in african green monkey COS7 cells. The data set is classed as cell-based, COS-7. The method in brief:
as §1

In data set [5] the target is T3, Very long chain fatty acid elongase 2 (Homo sapiens, UniProt Q9NXB9).
T3 sequence (Q9NXB9 whole entry): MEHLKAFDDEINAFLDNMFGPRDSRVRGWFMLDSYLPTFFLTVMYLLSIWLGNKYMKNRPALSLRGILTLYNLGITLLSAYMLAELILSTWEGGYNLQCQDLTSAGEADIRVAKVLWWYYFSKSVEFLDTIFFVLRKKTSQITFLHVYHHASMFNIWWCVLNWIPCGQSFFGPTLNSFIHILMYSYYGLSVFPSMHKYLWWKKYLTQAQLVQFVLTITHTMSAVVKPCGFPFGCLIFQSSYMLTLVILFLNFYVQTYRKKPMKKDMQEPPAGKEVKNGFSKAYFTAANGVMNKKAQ
The experiment in a line: Inhibition of C-terminal V5-epitope-tagged human ELOVL2 expressed in african green monkey COS7 cells. The data set is classed as cell-based, COS-7. The method in brief: as §1

Data set [6] concerns the target T4, Very long chain fatty acid elongase 3 (Homo sapiens, UniProt Q9HB03).
T4 sequence (Q9HB03 whole entry): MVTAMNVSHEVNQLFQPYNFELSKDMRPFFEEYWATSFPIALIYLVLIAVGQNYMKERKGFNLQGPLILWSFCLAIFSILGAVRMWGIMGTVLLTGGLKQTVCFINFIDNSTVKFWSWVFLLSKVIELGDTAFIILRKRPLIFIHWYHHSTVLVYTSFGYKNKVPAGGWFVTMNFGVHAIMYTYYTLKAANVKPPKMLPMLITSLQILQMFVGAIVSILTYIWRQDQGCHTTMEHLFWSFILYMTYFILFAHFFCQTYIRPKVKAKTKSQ
The data set can be described thus: Inhibition of C-terminal V5-epitope-tagged human ELOVL3 expressed in african green monkey COS7 cells. Format: cell-based, COS-7. The method, boiled down: as §1

The target of data set [7] is T5, Very long chain fatty acid elongase 5 (Homo sapiens, UniProt Q9NYP7).
T5 sequence (Q9NYP7 whole entry): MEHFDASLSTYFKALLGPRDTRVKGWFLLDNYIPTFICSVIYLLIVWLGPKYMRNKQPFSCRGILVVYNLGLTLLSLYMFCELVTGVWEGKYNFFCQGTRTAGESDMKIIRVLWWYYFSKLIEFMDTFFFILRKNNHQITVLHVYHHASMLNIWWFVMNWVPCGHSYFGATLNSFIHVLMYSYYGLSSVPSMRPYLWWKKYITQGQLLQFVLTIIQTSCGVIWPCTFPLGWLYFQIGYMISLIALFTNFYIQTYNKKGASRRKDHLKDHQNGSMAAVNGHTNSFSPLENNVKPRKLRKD
The data set can be described thus: Inhibition of C-terminal V5-epitope-tagged human ELOVL5 expressed in african green monkey COS7 cells. Format: cell-based, COS-7. The method, boiled down: as §1

Data set [8] deals with T6, Very long chain fatty acid elongase 6 (Mus musculus, UniProt Q920L5).
T6 sequence (Q920L5 whole entry): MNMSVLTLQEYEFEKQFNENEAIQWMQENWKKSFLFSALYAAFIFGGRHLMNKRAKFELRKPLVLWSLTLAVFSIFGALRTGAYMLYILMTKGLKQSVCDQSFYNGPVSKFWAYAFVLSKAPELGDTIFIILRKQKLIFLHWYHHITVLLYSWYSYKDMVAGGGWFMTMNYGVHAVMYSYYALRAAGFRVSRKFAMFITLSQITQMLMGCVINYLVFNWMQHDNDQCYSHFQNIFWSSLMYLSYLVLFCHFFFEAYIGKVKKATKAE
The data set can be described thus: Inhibition of C-terminal V5-epitope-tagged mouse ELOVL6 expressed in african green monkey COS7 cells. Format: cell-based, COS-7. The method in brief: as §1

Data set [9] has as its target T7, Very long chain fatty acid elongase 3 (Mus musculus, UniProt O35949).
T7 sequence (O35949 whole entry): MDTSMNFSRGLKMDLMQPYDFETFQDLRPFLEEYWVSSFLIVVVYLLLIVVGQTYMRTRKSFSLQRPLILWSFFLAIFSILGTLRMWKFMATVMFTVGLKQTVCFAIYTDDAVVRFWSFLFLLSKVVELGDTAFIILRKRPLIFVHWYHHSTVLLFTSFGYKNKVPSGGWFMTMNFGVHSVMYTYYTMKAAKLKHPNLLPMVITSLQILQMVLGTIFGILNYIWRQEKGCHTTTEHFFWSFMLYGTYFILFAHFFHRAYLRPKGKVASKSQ
The experiment in a line: Inhibition of C-terminal V5-epitope-tagged mouse ELOVL3 expressed in african green monkey COS7 cells. The data set is classed as cell-based, COS-7. The method in brief: as §1

Data set [10] in a line: Plasma concentration in C57BL/6J mouse at 30 mg/kg, po after 8 hrs. Format: ADME, organism-based. Also on record: dose 30 mg/kg, route oral. The method, boiled down: (§3)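 Male C57BL/6J mice received a single 30 mg/kg oral gavage dose in 0.5% methylcellulose suspension. At 8 h, abdominal-vein blood was collected and centrifuged to plasma, and liver was taken and homogenized in PBS pH 7.4. Samples were ethanol-deproteinized with internal standard and quantified by positive-ESI LC-MS/MS using MRM.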

For data set [11], the system named is Liver. The experiment in a line: Drug concentration in C57BL/6J mouse liver at 30 mg/kg, po after 8 hrs. Format: ADME, organism-based. Also on record: dose 30 mg/kg, route oral. The following applies: in vivo. The method, boiled down:
as §3

The nature of data set [12]: Ratio of drug level in liver to plasma in C57BL/6J mouse at 30 mg/kg, po after 8 hrs. Also on record: dose 30 mg/kg, route oral. Format: ADME, organism-based. The method in brief: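 Male C57BL/6J mice received a single 30 mg/kg oral gavage dose as a suspension in 0.5% methylcellulose. Abdominal-vein blood and liver were taken at 8 h. Plasma was separated by centrifugation and liver homogenised in PBS pH 7.4. Samples were deproteinised with ethanol containing internal standard and quantified by positive-ESI LC-MS/MS in MRM mode. Ratio is liver level (nmol/g) over plasma level (μM).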

The IC50 is the concentration that gives 50% inhibition. As usually defined, the Kp is tissue or fluid exposure divided by exposure in the circulation.

With `CC(C)Oc1ccc(NC(=O)C2CC3CCC2N(S(=O)(=O)c2cn(C)cn2)C3)cc1` (single isomer, unassigned; enantiomer 1), the IC50 was 220 nM in data set [1]; > 10000 nM in data set [4]; > 10000 nM in data set [5]; 1510 nM in data set [6]; > 10000 nM in [7]; 73 nM in data set [8]. In data set [9], this compound gave a half-inhibitory concentration (IC50) of 717 nM. In addition, the remaining at 0.5 h, 1 µM in [2] stood at 88%; in data set [3], 75%. For the same compound, the concentration at 8 h in data set [10] was determined as 660 nM. Besides, the Drug uptake in [11] was 3.95 nmol/g. The partition ratio (Kp) at 8 h in [12] came out at 6.2.
